MEKK2 WT-MEK5: raises or lowers MEK5 binding to wildtype human MEKK2 PB1 domain. bead flow cytometry, Alexa488-MEK5 binding to MEKK2 WT; actives lie on both sides. Q9Y2U5. binding response (% of control), % at 10 µM. 1.1% of 290,000 active; in the data active means binding response below about 67% or above about 130%
Apaf1 inhib: blocks human Apaf-1 apoptosome activity. 0.71% of 330,000 active. AID 489030. inhibition, % at 20 µM. reconstituted apoptosome caspase-3 activity, DEVD-Rh110 fluorescence; active means inhibition of at least 40% at 20 µM;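 further: plate controls were DMSO wells for no effect and DEVD-CHO caspase inhibitor wells for full effect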
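System – cell-free apoptosome with Apaf-1, procaspase-3 and caspase-9 · Buffer or medium – pH 7.5 Hepes buffer with CHAPS, BSA, DTT · Also added – cytochrome c with DEVD-Rh110 · Times – 30 min compound preincubation, 50 min activation, room temperature · Technique – Rh110 fluorescence intensity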
MEKK2mut PB1 HTS: signal of MEK5 binding to mutant human MEKK2 PB1 domain; percent response, % at 10 µM; 0.35% of 290,000 active; bead flow cytometry, Alexa488-MEK5 binding to MEKK2 mutant; AID 1530; in the data active means percent response above about 24%, passing the limit was not always enough
MEKK3 PB1 HTS: MEKK3-MEK5 PB1 interaction, increase or decrease; AID 1529; Q99759; binding response (% of control), % at 10 µM; 1.4% of 290,000 active; bead-based flow cytometry, Alexa488-MEK5 binding to MEKK3; actives lie on both sides; 0 = blocked by unlabeled MEK5, 100 = vehicle;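 active means binding response more than 3 SD above or below the average of its plate-row segment, actives on both sides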;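 further: Alexa488 bead fluorescence after subtracting the streptavidin-only scavenger bead signal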
UBC13 inh: blocks human UBC13 polyubiquitin chain formation; P61088; TR-FRET; inhibition, % at 20 µM; 0.47% of 330,000 active; in the data active means inhibition above about 45%, passing the limit was not always enough
Target sequence (P61088 whole entry, looked up): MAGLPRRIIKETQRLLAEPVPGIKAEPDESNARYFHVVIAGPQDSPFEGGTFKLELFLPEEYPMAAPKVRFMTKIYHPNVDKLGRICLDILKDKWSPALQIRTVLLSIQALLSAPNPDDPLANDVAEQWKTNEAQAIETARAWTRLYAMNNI
Apaf-1 inh conf2: Apaf-1 inhibition, single-dose confirmed; shares compounds with Apaf1 inhib; reconstituted apoptosome, caspase-3 DEVD-Rh110 fluorescence; inhibition, % at 20 µM; 25% of 1,800 active; AID 504614;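 active means mean inhibition of at least 40% at 20 µM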;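 further: plate controls were DMSO wells for no effect and DEVD-CHO caspase inhibitor control wells for full effect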
Rh110 quench: counter-screen for Apaf-1 inhibitors: fluorescence interference | AID 504615 | Rh110 fluorescence interference, quenched caspase reaction | activation (fluorescence interference), % at 20 µM | 1,800 tested, under 10 active | shares compounds with Apaf1 inhib;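 active means signal rise of 40% or more at 20 µM, treated as a fluorescence artifact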
Fluor interf inh: counter-screen for Apaf-1 inhibitors: fluorescence interference, dose response; shares compounds with Apaf1 inhib; fluorescence interference counterscreen, Apaf-1 assay format; IC50, µM; 460 tested, under 10 active; AID 588538; call rule not given here
* marks the source's active call; other numbers are inactive results. This is a sample that favours compounds with a hit; in the whole collection about 2.9% have one here.

CC(C)OCCCNC(=O)c1c(N)n(Cc2cccs2)c2nc3ccccc3nc12 was read as MEKK2 WT-MEK5 101.0, Apaf1 inhib 95.3*, MEKK2mut PB1 HTS 1.0, MEKK3 PB1 HTS 106.0, UBC13 inh 5.6, Apaf-1 inh conf2 34.1 and Rh110 quench 13.9.
Nc1c(C(=O)NCC2CCCO2)c2nc3ccccc3nc2n1Cc1ccco1 (stereo unspecified) was read as MEKK2 WT-MEK5 92.0, Apaf1 inhib 31.9, MEKK2mut PB1 HTS -4.0, MEKK3 PB1 HTS 95.0 and UBC13 inh -27.2.
COCCCn1c(N)c(C(=O)OCCOC)c2nc3ccccc3nc21 was read as MEKK2 WT-MEK5 105.0, Apaf1 inhib 95.0*, MEKK2mut PB1 HTS 4.0, MEKK3 PB1 HTS 103.0, UBC13 inh -10.0, Apaf-1 inh conf2 16.3 and Rh110 quench 12.2.
For COC(=O)C(O)(c1ccc(N(C)C(=O)c2cccs2)cc1)C(F)(F)F (stereo unspecified) the results were MEKK2 WT-MEK5 91.0, Apaf1 inhib 12.2, MEKK2mut PB1 HTS -8.0, MEKK3 PB1 HTS 99.0 and UBC13 inh 1.9.
CCN(CC)c1ccc(N=Cc2c(O)n(CCc3ccc(OC)c(OC)c3)c(=O)[nH]c2=O)cc1 was read as MEKK2 WT-MEK5 117.0, MEKK2mut PB1 HTS 19.0 and MEKK3 PB1 HTS 104.0.
Screening CC(C)CCn1c(N)c(C(=O)NCc2cccs2)c2nc3ccccc3nc21 returned MEKK2 WT-MEK5 120.0, Apaf1 inhib 89.3*, MEKK2mut PB1 HTS 9.0, MEKK3 PB1 HTS 104.0, UBC13 inh 13.1, Apaf-1 inh conf2 29.9 and Rh110 quench 5.0.
CCN(CC)c1ccc(N=Cc2c(O)n(-c3cc(OC)ccc3OC)c(=O)[nH]c2=O)cc1 was read as MEKK2 WT-MEK5 92.0, Apaf1 inhib 48.5*, MEKK2mut PB1 HTS -3.0, MEKK3 PB1 HTS 87.0, UBC13 inh -31.1, Apaf-1 inh conf2 12.9 and Rh110 quench 0.6.
`CCN(CC(=O)Nc1ccc(NC(C)=O)cc1)C(=O)CSC(c1ccccc1)c1ccccc1` gave Apaf1 inhib 7.8 and UBC13 inh 2.2.
Screening COc1ccc(P2(=O)Nc3ccccc3N2)cc1 returned MEKK2 WT-MEK5 102.0, Apaf1 inhib 48.9*, MEKK2mut PB1 HTS 3.0, MEKK3 PB1 HTS 103.0, UBC13 inh -14.1, Apaf-1 inh conf2 21.1 and Rh110 quench 7.9.
CNc1cc(Cl)c2nonc2c1[N+](=O)[O-] was read as MEKK2 WT-MEK5 100.0, MEKK2mut PB1 HTS -1.0 and MEKK3 PB1 HTS 101.0.
For COc1nc(NCC2CCCO2)nc(N2CC3CC(C2)c2cccc(=O)n2C3)n1 (stereo unspecified) the results were MEKK2 WT-MEK5 98.0, Apaf1 inhib -18.7, MEKK2mut PB1 HTS -1.0, MEKK3 PB1 HTS 108.0 and UBC13 inh 7.9.
Screening COCCOC(=O)c1c(N)n(Cc2ccc(OC)cc2)c2nc3ccccc3nc12 returned MEKK2 WT-MEK5 108.0, Apaf1 inhib 65.7*, MEKK2mut PB1 HTS 5.0, MEKK3 PB1 HTS 107.0, UBC13 inh -9.5, Apaf-1 inh conf2 21.1 and Rh110 quench 8.7.
For c1cncc(C2Nc3cccc4cccc(c34)N2)c1 the results were MEKK2 WT-MEK5 114.0, Apaf1 inhib 42.1*, MEKK2mut PB1 HTS 12.0, MEKK3 PB1 HTS 97.0, UBC13 inh -44.9, Apaf-1 inh conf2 11.4 and Rh110 quench 0.6.
`Nc1c(C(=O)OCC2CCCO2)c2nc3ccccc3nc2n1Cc1cccs1` (stereo unspecified) gave MEKK2 WT-MEK5 94.0, Apaf1 inhib 55.6*, MEKK2mut PB1 HTS 4.0, MEKK3 PB1 HTS 92.0, UBC13 inh 5.2, Apaf-1 inh conf2 23.0 and Rh110 quench 5.0.
COC(=O)C1=C(c2cc3ccccc3s2)C[C@@H]2CC[C@H]1N2C(=O)NCCCOC(C)C was read as MEKK2 WT-MEK5 102.0, Apaf1 inhib 8.8, MEKK2mut PB1 HTS 3.0, MEKK3 PB1 HTS 106.0 and UBC13 inh 8.5.
Screening CCCCNC(=O)c1c(N)n(CCCOC)c2nc3ccccc3nc12 returned MEKK2 WT-MEK5 99.0, Apaf1 inhib 89.6*, MEKK2mut PB1 HTS -2.0, MEKK3 PB1 HTS 101.0, UBC13 inh 3.1, Apaf-1 inh conf2 50.4*, Rh110 quench 0.8 and Fluor interf inh >100.
`Cc1cc(OCC(=O)N[C@H](C(=O)O)c2ccccc2)c2c3c(c(=O)oc2c1)CCC3` gave MEKK2 WT-MEK5 100.0, Apaf1 inhib 0.6, MEKK2mut PB1 HTS -1.0, MEKK3 PB1 HTS 98.0 and UBC13 inh -5.5.
For COC(=O)C1=C(c2ccc(F)cc2F)C[C@@H]2CC[C@H]1N2C(=O)NCc1ccc(C(F)(F)F)cc1 the results were Apaf1 inhib 26.7 and UBC13 inh 0.3.
`CC(C)c1ccccc1OCC(=O)N1CCCN(C)CC1` gave MEKK2 WT-MEK5 104.0, Apaf1 inhib 12.3, MEKK2mut PB1 HTS 6.0, MEKK3 PB1 HTS 100.0 and UBC13 inh 2.7.
Screening CC(C)CNC(=O)/C=C/C=C/CCCCCC/C=C/c1ccc2c(c1)OCO2 returned Apaf1 inhib -4.7 and UBC13 inh -6.6.
`Cn1cc(C(=O)OCC(=O)NC2(C#N)CCCCC2)c2ccccc21` gave Apaf1 inhib 3.6 and UBC13 inh -2.8.
Screening CCOC(=O)c1c(NS(=O)(=O)c2ccccc2)n(CCCOC)c2nc3ccccc3nc12 returned MEKK2 WT-MEK5 95.0, Apaf1 inhib 96.5*, MEKK2mut PB1 HTS -2.0, MEKK3 PB1 HTS 96.0, UBC13 inh -11.0, Apaf-1 inh conf2 76.4*, Rh110 quench 4.3 and Fluor interf inh >100.
For COc1cc2c(cc1OC)-c1c(OC)c(OC)cc3c1[C@H](C2)N(C)CC3 the results were MEKK2 WT-MEK5 102.0, Apaf1 inhib 94.5*, MEKK2mut PB1 HTS 2.0, MEKK3 PB1 HTS 105.0, UBC13 inh -169.4, Apaf-1 inh conf2 96.3*, Rh110 quench 7.4 and Fluor interf inh >100.
For CCN(CCO)c1ccc(N=Cc2c(O)n(C)c(=S)[nH]c2=O)cc1 the results were MEKK2 WT-MEK5 97.0, Apaf1 inhib 51.2*, MEKK2mut PB1 HTS 0.0, MEKK3 PB1 HTS 105.0, UBC13 inh -252.0, Apaf-1 inh conf2 15.9 and Rh110 quench -6.6.
`COc1c2c(cc3c1OCO3)CC[N+](C)=C2` gave MEKK2 WT-MEK5 98.0, Apaf1 inhib -8.8, MEKK2mut PB1 HTS 4.0, MEKK3 PB1 HTS 104.0 and UBC13 inh -1.9.
Cc1ccc(C[n+]2c(-c3ccc(C)cc3)cc(-c3ccc(C)cc3)cc2-c2ccc(C)cc2)cc1 was read as Apaf1 inhib 78.5*, UBC13 inh 28.7, Apaf-1 inh conf2 37.0 and Rh110 quench 6.6.

Bioassay records: PubChem BioAssay, several laboratories
